Measurements of several laboratories.
Protocols differ between the studies behind these lines. pIC50: −log10 of the molar value.
Read-out: cell growth or viability

SMILES | cell line | test | setting | pIC50
COC(=O)c1cc2ccc(O)cc2oc1=O | HEK293 | MTT | 36 h | < 4.70
C=C(Cl)C(=O)Nc1cc(Nc2nc(N3CCc4sccc4C3)c3sccc3n2)c(OC)cc1N(C)CCN(C)C | NCI-H1975 | MTT |  | 7.06
c1cc(CN2CCN(c3ccncc3)CC2)cc(-c2ccc(-c3nc4ccccc4[nH]3)cc2)c1 | HEK293 |  |  | < 5.00
Cn1nnc2c(C(N)=O)ncn2c1=O | T98G | resazurin | 7 days | 3.18
COc1c(C)[nH]c(C)c(-c2ccc(Oc3cccc(C(F)(F)F)c3)cc2)c1=O | HEK293 |  |  | < 5.00
CC(=O)SCc1cc(=O)oc2cc(O)ccc12 | HEK293 | MTT | 36 h | < 4.70
COc1ccc(F)cc1C(=O)NCc1ccc(-c2nn([C@@H](C)C(F)(F)F)c(N)c2C(N)=O)cc1 | TMD8 | ATP luminescence | 72 h | 8.19
CCCCCCCc1[nH]c2ccccc2c(=O)c1C | HEK293 |  |  | < 5.00
COc1cc2c(Nc3ccc(Cl)c(Cl)c3F)ncnc2cc1OC[C@@H]1C[C@@H]2CN(C)C[C@@H]2C1 | GBM6 | ATP luminescence | 18 days, 3D culture | 6.99
CCSC(=O)c1ncn2c(=O)n(C)nnc12 | T98G | resazurin | 7 days | 3.49
COc1cc(N(C)CCN(C)C)c(NC(=O)/C=C/C(C)C)cc1Nc1nc(Nc2cnn(C)c2)c2sccc2n1 | NCI-H1975 | MTT |  | 6.53
CC(C)[C@H](N)C(=O)N1CCC[C@H]1B(O)O | SET-2 | ATP luminescence | 48 h | 8.22
C=CC(=O)Nc1cc(Nc2nc(N3CCc4sccc4C3)c3cccnc3n2)c(OC)cc1N1CCN(CCO)CC1 | NCI-H1975 | MTT |  | 6.04
CC(=O)O[C@H](C)C(=O)CCCCCCC(=O)Nc1ccccc1 | HEK293 | XTT |  | 4.44
CCN(CC)C(=O)c1ncn2c(=O)n(C)nnc12 | T98G | resazurin | 7 days | 3.80
COc1ccc2oc(=O)cc(CSC(C)=O)c2c1 | HEK293 | MTT | 36 h | < 4.70
Cc1[nH]c(C)c(-c2ccc(-c3cccc(C(F)(F)F)c3)nc2)c(=O)c1Br | HEK293 |  |  | < 5.00
C=CC(=O)Nc1cc(Nc2nc(N3CCc4sccc4C3)c3cccnc3n2)c(OC)cc1N1CCC(N(C)C)CC1 | NCI-H1975 | MTT |  | 6.82
C=CC(=O)Nc1cccc(N2C(=O)OC(C)c3cnc(Nc4ccc(N5CCN(C)CC5)cc4OC)nc32)c1 (stereo not shown) | TMD8 | CCK-8 | 72 h | 7.55

SMILES | cell line | test | setting | pIC50
C=CC(=O)Nc1cc(Nc2nc(N3CCc4sccc4C3)c3cccnc3n2)c(OC)cc1N1CCSCC1 | NCI-H1975 | MTT |  | 6.51
Cc1c(O)ccc2ccc(=O)oc12 | HEK293 | MTT | 36 h | < 4.70
O=C1NC(=NCc2cccs2)S/C1=C\c1ccc2ncccc2c1 | SK-MEL-28 |  |  | < 5.00
CC#CC(=O)N1CCC[C@H]1c1nc(-c2ccc(C(=O)Nc3ccccn3)cc2)c2c(N)nccn12 | TMD8 | CCK-8 | 72 h | 7.85
CCOC(=O)c1c(-c2ccccc2)nc2c(sc3ccccc32)c1O | HEK293 |  |  | < 5.00
CCC(=O)Nc1cc(Nc2nc(Nc3cnn(C)c3)c3sccc3n2)c(OC)cc1N(C)CCN(C)C | NCI-H1975 | MTT |  | < 4.30
Cc1[nH]c(C)c(-c2ccc(OCc3cc(C(F)(F)F)cc(C(F)(F)F)c3)nc2)c(=O)c1Br | HEK293 |  |  | < 5.00
CC[C@@H](C)[C@H](N)C(=O)N1Cc2ccccc2C1 | SET-2 | ATP luminescence |  | 7.05
CC(C)C[C@H](NC(=O)[C@H](Cc1ccccc1)NC(=O)c1cnccn1)B(O)O | MKN-1 | ATP luminescence |  | 8.28
C=CC(=O)N1CCC[C@@H](n2nc(-c3ccc(Oc4ccccc4)cc3)c3c(N)ncnc32)C1 | CNE2Z |  |  | < 5.00
Cc1cc(C)c2cc(CNCCCNc3nc4ccccc4[nH]3)[nH]c2c1 | HEK293 |  |  | < 5.00
O=C1Nc2ccccc2-c2cnc(NCc3c(F)ccc4c3CCO4)n3cnc1c23 | KARPAS-422 | CCK-8 | 7 days | 7.17
Cn1nnc2c(-c3ccccc3)ncn2c1=O | T98G | resazurin | 7 days | 4.85
CCC(=O)Nc1cc(Nc2nc(N3CCc4sccc4C3)c3cccnc3n2)c(OC)cc1N1CCC(N(C)C)CC1 | NCI-H1975 | MTT |  | 6.09
C=CC(=O)Nc1cccc(Nc2nc(Nc3ccc(OCCOC)cc3)ncc2F)c1 | CNE2Z |  |  | 5.20
CC(=O)Oc1ccc2c(CSC(C)=O)cc(=O)oc2c1 | HEK293 | MTT | 36 h | < 4.70
Cc1[nH]cc(Br)c(=O)c1-c1ccc(Oc2ccc(OC(F)(F)F)cc2)cc1 | HEK293 |  |  | < 5.00
C=C(Cl)C(=O)Nc1cc(Nc2nc(N3CCCC3)c3sccc3n2)c(OC)cc1N(C)CCN(C)C | NCI-H1975 | MTT |  | 6.90
